# Legend:
# Human alphaherpesvirus 1 [1] = assay: Antiviral activity against thymidine kinase deficient and acyclovir resistant HSV1 KOS in human HEL cells assessed as reduction of virus-induced cytopathogenicity; format: functional; conditions: Human alphaherpesvirus 1, KOS
# Method in brief: (§1)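 Confluent cell monolayers (E6SM, HEL, HeLa or Vero, per line) inoculated with 100 CCID50 virus; 1 h adsorption, residual virus removed, then incubated with compound at 400, 200, 100 … µg/ml. Cytopathicity scored once complete in untreated virus controls; MIC = concentration inhibiting virus-induced cytopathicity.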
# [2] = system: Mammalian orthoreovirus 1; assay: Antiviral activity against Reo virus 1 in african green monkey Vero cells assessed as reduction of virus-induced cytopathogenicity; format: functional; method in brief: as §1
# [3] = Cytotoxicity against human HEL cells assessed as alteration of cell morphology; format: cell-based
# Method in brief: (§2)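 Uninfected cell cultures exposed to test compounds alongside antiviral assays; minimum cytotoxic concentration (MCC) = concentration causing a microscopically detectable alteration of cell morphology.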
# [4] = system: Human immunodeficiency virus 1; assay: Antiviral activity against HIV1 3B in human MT4 cells assessed as protection against virus-induced cytopathogenicity by MTT assay; format: functional, organism-based; design: Activity: concentration or dose not given beside the values; conditions: for IC50: Human immunodeficiency virus 1, 3B, MT4
# Method in brief: (§3)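 MT-4 cells at 6 × 10⁵ cells/ml infected with HIV-1 IIIB or HIV-2 ROD at 100–300 CCID50; compounds in serial five-fold dilutions, triplicate mock- and virus-infected wells. MTT viability read at 540 and 690 nm after 5 days, median OD of three wells; EC50 = 50% protection from viral cytopathic effect.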
# Human alphaherpesvirus 1 [5] = assay: Antiviral activity against HSV1 KOS in human HEL cells assessed as reduction of virus-induced cytopathogenicity; format: functional; conditions: Human alphaherpesvirus 1, KOS; method in brief: as §1
# [6] = Cytotoxicity against human MT4 cells by MTT assay; format: cell-based
# Method in brief: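 Mock-infected MT-4 cells (6 × 10⁵ cells/ml) with serial five-fold compound dilutions in triplicate; MTT reduction read at 540 and 690 nm after 5 days, median OD of three wells; CC50 = concentration reducing OD540 of mock-infected control by 50%.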
# Coxsackievirus B4 [7] = assay: Antiviral activity against Coxsackie virus B4 in african green monkey Vero cells assessed as reduction of virus-induced cytopathogenicity; format: functional; conditions: Enterovirus B; method in brief: as §1
# Human alphaherpesvirus 1 [8] = assay: Antiviral activity against thymidine kinase deficient and acyclovir resistant HSV1 KOS in human E6SM cells assessed as reduction of virus-induced cytopathogenicity; format: functional; conditions: Human alphaherpesvirus 1, KOS; method in brief: as §1
# [9] = system: Vesicular stomatitis virus; assay: Antiviral activity against vesicular stomatitis virus in human HeLa cells assessed as inhibition of virus-induced cytopathogenicity; format: functional; method in brief: as §1
# Punta Toro virus = assay: Antiviral activity against Punta Toro virus in african green monkey Vero cells assessed as reduction of virus-induced cytopathogenicity; format: functional; method in brief: as §1
# Human alphaherpesvirus 2 [10] = assay: Antiviral activity against HSV2 G in human E6SM cells assessed as reduction of virus-induced cytopathogenicity; format: functional; conditions: Human alphaherpesvirus 2, G; method in brief: as §1
# Human respirovirus 3 = assay: Antiviral activity against Parainfluenza 3 virus in african green monkey Vero cells assessed as reduction of virus-induced cytopathogenicity; format: functional; method in brief: as §1
# Sindbis virus = assay: Antiviral activity against Sindbis virus in african green monkey Vero cells assessed as reduction of virus-induced cytopathogenicity; format: functional; method in brief: as §1
# Coxsackievirus B4 [11] = assay: Antiviral activity against Coxsackie virus B4 in human HeLa cells assessed as inhibition of virus-induced cytopathogenicity; format: functional; conditions: Enterovirus B; method in brief: as §1
# [12] = system: Human immunodeficiency virus 2; assay: Antiviral activity against HIV2 ROD in human MT4 cells assessed as protection against virus-induced cytopathogenicity by MTT assay; format: functional, organism-based; design: Activity: concentration or dose not given beside the values; conditions: for IC50: Human immunodeficiency virus 2, ROD, MT4; method in brief: as §3
# [13] = Cytotoxicity against human HeLa cells; format: cell-based; method in brief: as §2
# [14] = system: Respiratory syncytial virus; assay: Antiviral activity against respiratory syncytial virus in human HeLa cells assessed as inhibition of virus-induced cytopathogenicity; format: functional; method in brief: as §1
# [15] = system: Vesicular stomatitis virus; assay: Antiviral activity against in Vesicular stomatitis virus in human E6SM cells assessed as reduction of virus-induced cytopathogenicity; format: functional; method in brief: as §1
# [16] = system: Vesicular stomatitis virus; assay: Antiviral activity against in Vesicular stomatitis virus in human HEL cells assessed as reduction of virus-induced cytopathogenicity; format: functional; method in brief: as §1
# Vero = assay: Cytotoxicity against african green monkey Vero cells; format: cell-based; conditions: chlorocebus sabaeus; method in brief: as §2
# Human alphaherpesvirus 2 [17] = assay: Antiviral activity against HSV2 G in human HEL cells assessed as reduction of virus-induced cytopathogenicity; format: functional; conditions: Human alphaherpesvirus 2, G; method in brief: as §1
# Human alphaherpesvirus 1 [18] = assay: Antiviral activity against HSV1 KOS in human E6SM cells assessed as reduction of virus-induced cytopathogenicity; format: functional; conditions: Human alphaherpesvirus 1, KOS; method in brief: as §1
# [19] = Cytotoxicity against human E6SM cells; format: cell-based; conditions: E6SM cells; method in brief: as §2
Structure (SMILES),MIC (Human alphaherpesvirus 1 [1]) [µg/mL],MIC [2] [µg/mL],MCC [3] [µg/mL],Activity [4] [%],IC50 [4] [µg/mL],MIC (Human alphaherpesvirus 1 [5]) [µg/mL],CC50 [6] [µg/mL],MIC (Coxsackievirus B4 [7]) [µg/mL],MIC (Human alphaherpesvirus 1 [8]) [µg/mL],MIC [9] [µg/mL],MIC (Punta Toro virus) [µg/mL],MIC (Human alphaherpesvirus 2 [10]) [µg/mL],MIC (Human respirovirus 3) [µg/mL],MIC (Sindbis virus) [µg/mL],MIC (Coxsackievirus B4 [11]) [µg/mL],Activity [12] [%],IC50 [12] [µg/mL],MCC [13] [µg/mL],MIC [14] [µg/mL],MIC [15] [µg/mL],other results
Cn1c(-c2ccc(NC(=S)Nc3ccccc3)cc2)n[nH]c1=S,48,> 80,400,35,> 42.8,> 80,42.8,> 80,48,> 16,> 80,> 80,> 80,> 80,> 16,10,> 42.8,80,> 16,> 80,MIC [16]: > 80 µg/mL; Activity (Vero): 400 µg/mL; MIC (Human alphaherpesvirus 2 [17]): > 80 µg/mL; MIC (Human alphaherpesvirus 1 [18]): > 80 µg/mL; MCC [19]: 400 µg/mL
C=CCNC(=S)Nc1ccc(-c2n[nH]c(=S)n2CCCCCC)cc1,> 16,> 16,80,4,> 10.1,> 16,10.1,> 16,> 16,> 16,> 16,> 16,> 16,> 16,> 16,0,> 10.1,80,> 16,> 16,MIC [16]: > 16 µg/mL; Activity (Vero): >= 16 ug ml-1; MIC (Human alphaherpesvirus 2 [17]): > 16 µg/mL; MIC (Human alphaherpesvirus 1 [18]): > 16 µg/mL; MCC [19]: 80 µg/mL
C=CCn1c(-c2ccc(NC(=S)Nc3ccccc3)cc2)n[nH]c1=S,> 16,> 16,80,30.5,> 19.4,> 16,19.4,> 16,> 16,> 80,> 16,> 16,> 16,> 16,> 80,0,> 19.4,400,> 80,> 16,MIC [16]: > 16 µg/mL; Activity (Vero): 80 µg/mL; MIC (Human alphaherpesvirus 2 [17]): > 16 µg/mL; MIC (Human alphaherpesvirus 1 [18]): > 16 µg/mL; MCC [19]: 80 µg/mL
C=CCNC(=S)Nc1ccc(-c2n[nH]c(=S)n2CCc2ccccc2)cc1,> 80,> 80,400,9,> 13,> 80,13,> 80,> 80,> 80,> 80,> 80,> 80,> 80,> 80,0,> 13,400,> 80,> 80,MIC [16]: > 80 µg/mL; Activity (Vero): >= 80 ug ml-1; MIC (Human alphaherpesvirus 2 [17]): > 80 µg/mL; MIC (Human alphaherpesvirus 1 [18]): > 80 µg/mL; MCC [19]: 400 µg/mL
S=C(Nc1ccc(Cl)cc1)Nc1ccc(-c2n[nH]c(=S)n2-c2ccccc2)cc1,> 16,> 16,≥ 16,4.5,> 10.3,> 16,10.3,> 16,> 16,> 16,> 16,> 16,> 16,> 16,> 16,31,> 10.3,80,> 16,> 16,MIC [16]: > 16 µg/mL; Activity (Vero): >= 16 ug ml-1; MIC (Human alphaherpesvirus 2 [17]): > 16 µg/mL; MIC (Human alphaherpesvirus 1 [18]): > 16 µg/mL; MCC [19]: ≥ 16 µg/mL
CCCCCCNC(=S)Nc1ccc(-c2n[nH]c(=S)n2CC)cc1,> 80,> 80,400,21,> 2.58,> 80,2.58,> 80,> 80,> 400,> 80,> 80,> 80,> 80,> 400,3,> 2.58,≥ 400,> 400,> 80,MIC [16]: > 80 µg/mL; Activity (Vero): 400 µg/mL; MIC (Human alphaherpesvirus 2 [17]): > 80 µg/mL; MIC (Human alphaherpesvirus 1 [18]): > 80 µg/mL; MCC [19]: 400 µg/mL
CCCCCCNC(=S)Nc1ccc(-c2n[nH]c(=S)n2C)cc1,48,> 16,400,8,> 8.82,48,8.82,> 16,48,> 16,> 16,48,> 16,> 16,> 16,0,> 8.82,80,> 16,> 80,MIC [16]: > 80 µg/mL; Activity (Vero): 80 µg/mL; MIC (Human alphaherpesvirus 2 [17]): 48 µg/mL; MIC (Human alphaherpesvirus 1 [18]): 48 µg/mL; MCC [19]: 400 µg/mL
C=CCNC(=S)Nc1ccc(-c2nnc(SCc3ccc(Cl)cc3Cl)n2-c2ccccc2)cc1,> 16,> 16,≥ 16,1.5,> 65.3,> 16,65.3,> 16,> 16,> 16,> 16,> 16,> 16,> 16,> 16,0,> 65.3,80,> 16,> 16,MIC [16]: > 16 µg/mL; Activity (Vero): >= 16 ug ml-1; MIC (Human alphaherpesvirus 2 [17]): > 16 µg/mL; MIC (Human alphaherpesvirus 1 [18]): > 16 µg/mL; MCC [19]: ≥ 16 µg/mL
S=C(Nc1ccccc1)Nc1ccc(-c2n[nH]c(=S)n2-c2ccccc2)cc1,> 80,> 16,≥ 80,25,> 28.6,> 80,28.6,> 16,> 80,> 80,> 16,> 80,> 16,> 16,> 80,0,> 28.6,80,> 80,> 80,MIC [16]: > 80 µg/mL; Activity (Vero): 80 µg/mL; MIC (Human alphaherpesvirus 2 [17]): > 80 µg/mL; MIC (Human alphaherpesvirus 1 [18]): > 80 µg/mL; MCC [19]: ≥ 80 µg/mL
C=CCNC(=S)Nc1ccc(-c2n[nH]c(=S)n2CC)cc1,240,> 80,400,8.5,> 57,240,57,> 80,240,> 80,80,240,> 80,> 80,> 80,0,> 57,400,> 80,> 80,MIC [16]: > 80 µg/mL; Activity (Vero): >= 80 ug ml-1; MIC (Human alphaherpesvirus 2 [17]): 240 µg/mL; MIC (Human alphaherpesvirus 1 [18]): 240 µg/mL; MCC [19]: 400 µg/mL
C=CCn1c(-c2ccc(NC(=S)NC)cc2)n[nH]c1=S,240,> 80,400,9,> 80.9,240,80.9,> 80,240,> 80,> 80,240,> 80,> 80,> 80,0,> 80.9,400,> 80,> 80,MIC [16]: > 80 µg/mL; Activity (Vero): >= 80 ug ml-1; MIC (Human alphaherpesvirus 2 [17]): 240 µg/mL; MIC (Human alphaherpesvirus 1 [18]): 240 µg/mL; MCC [19]: 400 µg/mL
